High-throughput results: PubChem BioAssay, several laboratories
thrombin 1536 – thrombin (human) inhibition. inhibition, % at 5 µM. AID 1046. P00734. actives 0.26% (n = 220,000). alpha-thrombin, Boc-VPR-AMC fluorogenic substrate cleavage;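 active = inhibition at or above 40%; inactive = inhibition below 40%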;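 also: 0% = enzyme with no compound and 100% = wells without enzyme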
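Test system: human alpha-thrombin; medium: pH 7.5 Tris-saline with Tween 20; times: reaction at room temperature; signal: AMC fluorescence at 355 nm excitation and 460 nm emission; also added: Boc-VPR-AMC substrate, 15 µM final; dosing: one concentration per compound, 5 µM, with 0.2% DMSO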
EP2 modulator – modulators of human EP2 prostaglandin E2 receptor; P43116; EP2-expressing cells, cAMP HTRF FRET, PGE2 co-stimulation; induction, % at 25 µM; actives 0.83% (n = 260,000);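 active = compounds whose cAMP rise, as percent of the full-agonist control response, exceeds 60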;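 also: rat C6 glioma line stably carrying human EP2 under a CMV promoter; the protocol text gives 20 µM as final concentration; 100% = response of wells given 1 µM PGE2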
FXIa inh 1536 – factor XIa (human) inhibition. inhibition, % at 5 µM. actives 0.14% (n = 220,000). purified FXIa, Boc-Glu-Ala-Arg-AMC fluorogenic substrate. AID 798. P03951;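 active = inhibition of at least 40%; inactive = inhibition below 40%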;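 also: fluorescence of freed AMC excited at 355 nm; 0% = enzyme without compound and 100% = no enzyme blank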
Target sequence (P03951 19-387 limits assumed): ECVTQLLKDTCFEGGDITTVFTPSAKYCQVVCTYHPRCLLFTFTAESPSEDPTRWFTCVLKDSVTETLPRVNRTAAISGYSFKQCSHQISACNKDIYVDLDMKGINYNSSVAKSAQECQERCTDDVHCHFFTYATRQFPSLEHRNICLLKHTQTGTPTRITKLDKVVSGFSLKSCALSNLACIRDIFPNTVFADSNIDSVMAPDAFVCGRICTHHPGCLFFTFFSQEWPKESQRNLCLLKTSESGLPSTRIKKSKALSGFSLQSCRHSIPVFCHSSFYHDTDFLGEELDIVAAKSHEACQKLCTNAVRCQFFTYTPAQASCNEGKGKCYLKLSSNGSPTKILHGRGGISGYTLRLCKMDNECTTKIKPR
Target sequence (P03951 388-625 limits assumed): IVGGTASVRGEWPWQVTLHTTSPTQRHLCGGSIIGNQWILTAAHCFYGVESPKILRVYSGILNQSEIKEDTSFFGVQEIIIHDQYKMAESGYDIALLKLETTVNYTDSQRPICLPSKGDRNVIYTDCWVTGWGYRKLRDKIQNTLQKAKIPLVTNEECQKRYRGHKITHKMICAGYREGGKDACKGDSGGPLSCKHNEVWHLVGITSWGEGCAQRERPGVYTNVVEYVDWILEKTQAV
PGE2 EP2 inh – blocks the human prostaglandin E2 receptor EP2; inhibition, % at 25 µM; AID 1422; actives 0.52% (n = 260,000); C6 glioma cells expressing human EP2, cAMP TR-FRET; cells stimulated with saturating PGE2;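 active = percent inhibition above 40 after rounding to a whole number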;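 also: rat C6 glioma host cells with rolipram phosphodiesterase inhibitor present; the protocol text gives 20 µM as final concentration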
FXIIa inh 1536 – inhibitors of human coagulation factor XIIa. P00748. actives 0.3% (n = 220,000). AID 800. purified FXIIa, Boc-QGR-AMC fluorogenic substrate, 2 h. inhibition, % at 5 µM; in the data active = inhibition above about 40%;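 also: 0% = enzyme with no compound and 100% = blank without enzyme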
KLK5 inh – inhibitors of human kallikrein 5 | Q9Y337 | recombinant hK5, fluorogenic AMC substrate cleavage | inhibition, % at 5 µM | actives 0.59% (n = 210,000) | AID 873;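 active = inhibition of 40% or more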;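 also: 0% = enzyme controls without compound and 100% = no-enzyme blanks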
An asterisk follows results filed as active; / = no result shown. Sampled rows, rich in hits. Any-hit rate of the full collection: about 2.1%.

SMILES	thrombin 1536	EP2 modulator	FXIa inh 1536	PGE2 EP2 inh	FXIIa inh 1536	KLK5 inh
Cc1cccc(-c2nnc3n2N=C(c2ccc(Br)cc2)CS3)c1	/	/	/	5	/	/
CCc1ccccc1NC(=S)N(Cc1ccco1)Cc1cc2cc(C)ccc2[nH]c1=O	/	87*	/	9	/	/
Cc1ccccc1-n1c(-c2cnccn2)n[nH]c1=S	/	-5	/	14	/	/
CCOc1ccc(C(=O)Nc2sc3c(c2C#N)CCC3)cc1Cl	/	-1	/	15	/	/
CCOC(=O)Cn1c2ccccc2c2nc3ccccc3nc21	-2	44	2	14	9	3
c1cncc(CN(CCN2CCOCC2)Cc2cccc(OC3CCCC3)c2)c1	/	-40	/	6	/	/
COc1ccc(/C=C2\CCCC3C2=NN(C(=O)COC(=O)CNC(=O)c2ccccc2)C3c2ccc(OC)cc2)cc1 (stereo unspecified)	13	29	2	3	16	47*
CC1(C)C2CCC1(CS(=O)(=O)N1CCOCC1)C(=O)C2 (stereo unspecified)	-6	0	-4	96*	5	-8
NNC(=O)CN1C(=O)Nc2ccc(Br)cc2C1c1ccccc1 (stereo unspecified)	55*	5	7	12	24	42*
CC(=O)c1ccc(NC(=O)c2ccc(CNc3c(N4CCCC4)c(=O)c3=O)cc2)cc1	-3	-13	1	3	11	5
Cc1ccc(Cn2nnnc2CN2CCc3nc(N4CCOCC4)[nH]c(=O)c3C2)cc1	/	4	/	7	/	/
COc1ccc(Nc2cnn(-c3nc4ccccc4s3)c(=O)c2Cl)cc1	-3	-76	2	61*	9	-5
CCOC(=O)Nc1c(O)ccc2oc(C)c(-c3ccccc3)c12	20	-8	7	11	20	84*
O=C1C(=O)c2c(C(=O)c3ccccc3)coc2-c2ccccc21	8	-33	3	45*	17	-11
O=C(Nc1nc2c(Cl)ccc(Cl)c2s1)c1ccco1	-11	-17	-6	70*	6	-25
COc1ccc(-c2ncccc2OC(=O)C23CC4CC(CC(C4)C2)C3)cc1	18	16	3	3	-1	60*
Cc1cc(C(=O)N2CCCC(c3noc(-c4ccccn4)n3)C2)on1 (stereo unspecified)	/	-14	/	7	/	/
O=S1(=O)OC(c2ccc(O)cc2)(c2ccc(O)cc2)c2ccccc21	/	-32	/	96*	/	/
CCNc1nc(SC(C)C(=O)OC)nc(N2CCOCC2)n1 (stereo unspecified)	-1	31	-5	11	-2	115*
O=C(Nc1ccc(F)cc1F)c1ccc(-n2cncn2)nc1	44*	-6	-3	1	6	-5
Cc1nn(-c2ccccc2)c(C)c1NC(=O)c1cccs1	16	-1	7	10	12	50*
Cc1cccc(C(=O)N/N=C/c2ccc(OC3CSC3)cc2)c1	1	16	-8	8	10	-23
C/C(=N\OC(=O)C1CC1)C1CC1c1ccc(F)cc1 (stereo unspecified)	31	9	33	6	33	52*
CCOC(=O)c1c(N)sc(=S)c2c1CCC2	1	5	6	61*	4	-38
Cc1ccc(NC(=S)N(Cc2ccco2)C(C)c2cccs2)c(Cl)c1 (stereo unspecified)	1	36	-1	4	10	-3
SMILES	thrombin 1536	EP2 modulator	FXIa inh 1536	PGE2 EP2 inh	FXIIa inh 1536	KLK5 inh
COc1ccc(S(=O)(=O)N(Cc2cc3cc(C)cc(C)c3[nH]c2=O)C2CCCC2)cc1	/	7	/	3	/	/
COc1cc(O)c(CC=C(C)C)c(O)c1C(=O)CCc1ccc(O)cc1	5	-4	0	76*	14	3
COc1ccccc1NC(=O)Cn1nc(-c2cc(C)oc2C)cc(N)c1=O	/	-43	/	12	/	/
COc1ccc2cc(C)c3nn(CC(=O)NCc4ccco4)c(=O)n3c2c1	/	48	/	/	/	/
O=C(Nc1ccc(N2CCOCC2)cc1)C1CCN(S(=O)(=O)c2ccccc2F)CC1	70*	-5	7	10	6	8
O=C(N/N=C/c1ccccc1C(=O)O)c1ccccc1Br	25	-12	62*	2	25	60*
Cc1cc(N2C(=O)C(O)=C(C(=O)c3ccc(C)o3)C2c2cccs2)no1 (stereo unspecified)	2	52	15	56*	20	3
COc1ccc(C2C(C(=O)Nc3ccccc3)=C(C)N=C3SCC(=O)N32)cc1 (stereo unspecified)	4	17	10	16	18	-29
CCCOC(=O)c1ccc(OCC(O)Cn2c[n+](C)c3ccccc32)cc1 (stereo unspecified)	/	-14	/	5	/	/
COc1ccccc1NC(=O)CSc1nnc(C)n1-c1ccccc1OC	/	2	/	8	/	/
COc1ccc(Cl)cc1NC(=O)CN1CCC(n2nnc3cc(C(F)(F)F)ccc32)CC1	/	-8	/	7	/	/
Cn1ncc2c1CCc1sc(NC(=O)Cc3ccc(Cl)cc3)nc1-2	/	-73	/	10	/	/
COc1ccccc1OCC(O)CN1C(=O)NC(C)(C)C1=O (stereo unspecified)	15	15	3	17	19	64*
CC(C)COC(=O)C(C)Nc1n[nH]c(=S)[nH]c1=O (stereo unspecified)	4	-25	-5	47*	-2	-6
Cc1cc(-c2cn[nH]c2C2CCCN(C(=O)Cc3cccs3)C2)on1 (stereo unspecified)	/	-22	/	/	/	/
Cc1ccc(S(=O)(=O)N2CCCC2C(=O)Nn2cnnc2)cc1 (stereo unspecified)	-3	3	-7	1	4	-1
COc1cc(C(N)=O)cc(Cl)c1OC	2	-2	20	1	47*	34
CCOC(=O)Cn1c(=NC(=O)C2CC2)sc2c(C)cc(C)cc21	17	28	28	4	29	41*
CCCc1nc(NC2CCCCC2)c(C#N)c2c1COC(C)(C)C2	-4	42	3	2	16	-17
CCOC(=O)CSc1nnc(NC(=O)c2cc([N+](=O)[O-])cc([N+](=O)[O-])c2)s1	92*	-5	13	5	21	18
Cc1ccc(NC(=O)CNCc2ccco2)cc1Br	/	-92	/	9	/	/
CC(CCc1nc2ccccc2s1)(c1ccc(O)cc1)c1ccc(O)cc1	/	-33	/	100*	/	/
CSCCC(NS(=O)(=O)c1ccc(C)cc1)C(=O)NC1CCCCC1 (stereo unspecified)	-1	-6	1	5	10	-1
CCOC(=O)c1sc2ncn(/N=C/c3ccc(O)cc3)c(=O)c2c1C	25	-32	49*	14	26	27
CC(C)(C)c1ccc(Cn2nnc3c(=O)[nH]c(C4CCN(C(=O)C5CCCCC5)CC4)nc32)cc1	/	72*	/	8	/	/
O=C(Nc1cccc(C(=O)N2CCOCC2)c1)c1cc2c([nH]c1=O)CCCCC2	/	-24	/	6	/	/
